Values after ≈ are worked out from the molar mass of the structure shown. Active and inactive are the calls of the source. The rule behind the calls is not given here.
How the values were obtained:
[1] = Drug uptake in human HepG2 cell mitochondria at 10 uM after 4 hrs by confocal laser scanning microscopy; assay type: ADME; details: hepg2, 4 h
HepG2 [2] = test: Photocytotoxicity against human HepG2 cells assessed as cell viability at 20 uM incubated for 4 hrs prior to 630 mW laser irradiation for 10 mins followed by 24 hrs incubation in dark by CCK-8 assay; assay type: functional; details: for viability at 20 µM: HepG2, light or radiation study, read-out: Activity
How it was run: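 HepG2 cells were incubated with 20 μM photosensitizer for 4 h and split into two equal series. One series received 800 nm femtosecond laser light (1.64 W cm−2, 1 kHz, 130 fs) for 10 min; the other stayed dark as control. Both were held 24 h in the dark before viability was read. Photosensitizer-free cells were also irradiated. Mean ± SD, three replicates.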

HepG2 [3] = test: Cellular uptake in human HepG2 cells at 20 uM after 4 hrs by fluorescence spectrophotometry; assay type: ADME, cell-based; details: hepg2, 4 h
How it was run: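 HepG2 cells were incubated with 20 μM photosensitizer for different times and intracellular concentration was measured at each time point. Mean ± SD, three replicates.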

HepG2 [4] = test: Dark cytotoxicity against human HepG2 cells after 24 hrs by CCK-8 assay; assay type: cell-based; details: HepG2, 24 h
How it was run: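 HepG2 cells exposed to a range of photosensitizer concentrations (tested up to 50 μM) for 24 h without light before the viability test. IC50 is the concentration giving 50% growth inhibition.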

[5] = Octanol-water partition coefficient, log P of the compound; assay type: physicochemical
[6] = Solubility of the compound in PBS buffer at pH 7.4; assay type: physicochemical
HepG2 [7] = test: Photocytotoxicity against human HepG2 cells assessed as growth inhibition incubated for 4 hrs in dark prior to 20 mW cm'-2 laser irradiation for 20 mins followed by 24 hrs incubation in dark by CCK8 assay; assay type: functional, cell-based; details: HepG2, light or radiation study
How it was run: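 HepG2 cells were loaded with photosensitizer for 4 h and then irradiated with a 532 nm laser for 20 min at 20 mW cm−2. They were kept in the dark for 24 h before the viability test. IC50 is the concentration giving 50% growth inhibition.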

HepG2 [8] = test: Intracellular ROS generation in human HepG2 cells at 20 uM after 4 hrs by DCFH-DA-based fluorescence analysis; assay type: functional, cell-based
How it was run: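 Intracellular ROS in HepG2 cells was detected with the probe 2,7-dichlorodihydrofluorescein diacetate (DCFH-DA), which ROS convert to fluorescent 2,7-dichlorofluorescein.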

Structure (SMILES)	Drug uptake [1]	Drug uptake (HepG2 [3])	logP [5]	solubility [6] [µg/mL]	Activity (HepG2 [2])	IC50 (HepG2 [4]) [µM]	IC50 (HepG2 [7]) [µM]	Activity (HepG2 [8])	viability at 20 µM (HepG2 [2]) [%]
COCCOCCOCCOCCN(C)c1ccc(/C=C/C(=O)c2cc3ccc(OCCOCCOCCOC)cc3oc2=O)cc1	Not Active	Active	1.4	700 (≈ 1060 µM)	inactive	> 50	> 50	Active	
CCN(CC)c1ccc(/C=C/C(=O)c2cc3ccc(OCCOCCOCCOC)cc3oc2=O)cc1	Active	Active	3	1.1 (≈ 2.16 µM)		> 50	8.1	Active	70
CCN(CC)c1ccc2cc(C(=O)/C=C/c3ccc(N(C)CCOCCOCCOCCOC)cc3)c(=O)oc2c1	Active	Active	3.4	26 (≈ 45.9 µM)		> 50	3.9	Active	20

Continued, in another order:

Drug uptake [1]	Drug uptake (HepG2 [3])	logP [5]	solubility [6] [µg/mL]	Structure (SMILES)	Activity (HepG2 [2])	IC50 (HepG2 [4]) [µM]	IC50 (HepG2 [7]) [µM]	Activity (HepG2 [8])	viability at 20 µM (HepG2 [2]) [%]
Not Active	Active	0.3	> 10000	COCCOCCOCCOCCN(CCOCCOCCOCCOC)c1ccc(/C=C/C(=O)c2cc3ccc(OCCOCCOCCOC)cc3oc2=O)cc1	inactive	> 50	> 50	Active	
Active	Active	2.2	750 (≈ 1010 µM)	CCN(CC)c1ccc2cc(C(=O)/C=C/c3ccc(N(CCOCCOCCOCCOC)CCOCCOCCOCCOC)cc3)c(=O)oc2c1		> 50	4.6	Active	30

Reference: ChEMBL document CHEMBL2396579, “Synthesis and in vitro photocytotoxicity of coumarin derivatives for one- and two-photon excited photodynamic therapy” (J Med Chem, 2013)
